In ChEMBL document CHEMBL4325837, “Discovery of novel NO-releasing celastrol derivatives with Hsp90 inhibition and cytotoxic activities” (Eur J Med Chem, 2018):
The source made the active and inactive calls. No cut-off for these calls is given here.

What was measured:
A549 [1] = test: Antiproliferative activity against human A549 cells after 48 hrs by MTT assay; type: functional, cell-based; settings: A549, 48 h
Summary of the method: (§1)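 MTT assay. Cells were seeded at 5.0 × 10⁴ cells/ml in 100 μL per well and grown 24 h. They were then exposed to a range of concentrations for 48 h. MTT (5 mg/ml) was added for 4 h, the supernatant was removed and DMSO was added. OD was read at 570 nm. Assays were run in triplicate and IC50 is reported as mean ± SD, n = 3.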

MCF7 = test: Antiproliferative activity against human MCF7 cells after 48 hrs by MTT assay; type: functional, cell-based; settings: MCF7, 48 h; summary of the method: as §1
HOS = test: Antiproliferative activity against human HOS cells after 48 hrs by MTT assay; type: functional, cell-based; summary of the method: as §1
HepG2 = test: Antiproliferative activity against human HepG2 cells after 48 hrs by MTT assay; type: functional, cell-based; settings: HepG2, 48 h; summary of the method: as §1
[2] = Drug metabolism in human A549 cells assessed as nitric oxide release at 4 uM measured up to 24 hrs; type: ADME, cell-based; settings: a549, 24 h
Summary of the method: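 A549 cells were seeded at 5.0 × 10⁴ cells/ml in 100 μL wells and grown 24 h at 37 °C. Hybrids were added at 4 μM for varying times, with 24 h used for the full set. NO was measured with a Nitrate/Nitrite assay kit against a standard curve, reading OD at 550 nm. Values are the mean of three independent experiments.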

A549 [3] = test: Induction of apoptosis in human A549 cells assessed as viable cells at 1.2 uM after 48 hrs by Annexin V-FITC/propidium iodide staining-based flow cytometric analysis (reference value: 98.5%); type: functional; settings: A549, 48 h, read-out: Activity
A549 [4] = test: Induction of apoptosis in human A549 cells assessed as early apoptotic cells at 1.2 uM after 48 hrs by Annexin V-FITC/propidium iodide staining-based flow cytometric analysis (reference value: 0.5%); type: functional
A549 [5] = test: Induction of apoptosis in human A549 cells assessed as late apoptotic cells at 1.2 uM after 48 hrs by Annexin V-FITC/propidium iodide staining-based flow cytometric analysis (reference value: 0.4%); type: functional
A549 [6] = test: Induction of apoptosis in human A549 cells assessed as necrotic cells at 1.2 uM after 48 hrs by Annexin V-FITC/propidium iodide staining-based flow cytometric analysis (reference value: 0.6%); type: functional
[7] = molecular target: Heat shock protein HSP90 (Homo sapiens) (UniProt P07900+P08238); test: Inhibition of HSP90 in human A549 cells assessed as decrease in Akt phosphorylation at 2.5 uM after 24 hrs by Western blot analysis; type: cell-based

Structure (SMILES) | IC50 (A549 [1]) | IC50 (MCF7) | IC50 (HOS) | IC50 (HepG2) | Drug metabolism [2] | viability at 1.2 µM (A549 [3]) | Activity (A549 [4]) | Activity (A549 [5]) | Activity (A549 [6]) | inhibition [7]
CC1=C(O)C(=O)C=C2C1=CC=C1[C@@]2(C)CC[C@@]2(C)[C@@H]3C[C@](C)(C(=O)OCCCOc4no[n+]([O-])c4S(=O)(=O)c4ccccc4)CC[C@]3(C)CC[C@]12C | 2.89 µM | 2.12 µM | 1.87 µM | 4.53 µM | – | – | – | – | – | –
CC1=C(O)C(=O)C=C2C1=CC=C1[C@@]2(C)CC[C@@]2(C)[C@@H]3C[C@](C)(C(=O)NCCOc4no[n+]([O-])c4S(=O)(=O)c4ccccc4)CC[C@]3(C)CC[C@]12C | 1.08 µM | 1.52 µM | 1.47 µM | 3.82 µM | Metabolite_Detected | – | – | – | – | –
CC1=C(O)C(=O)C=C2C1=CC=C1[C@@]2(C)CC[C@@]2(C)[C@@H]3C[C@](C)(C(=O)OCCCCCCO[N+](=O)[O-])CC[C@]3(C)CC[C@]12C | 3.67 µM | 3.17 µM | 3.36 µM | 4.71 µM | – | – | – | – | – | –
CC1=C(O)C(=O)C=C2C1=CC=C1[C@@]2(C)CC[C@@]2(C)[C@@H]3C[C@](C)(C(=O)OCC(C)COc4no[n+]([O-])c4S(=O)(=O)c4ccccc4)CC[C@]3(C)CC[C@]12C (some centres not stated) | 1.11 µM | 1.49 µM | 1.67 µM | 2.39 µM | Metabolite_Detected | – | – | – | – | –
CC1=C(O)C(=O)C=C2C1=CC=C1[C@@]2(C)CC[C@@]2(C)[C@@H]3C[C@](C)(C(=O)OCCCCO[N+](=O)[O-])CC[C@]3(C)CC[C@]12C | 4.21 µM | 3.82 µM | 2.43 µM | 6.08 µM | Metabolite_Detected | – | – | – | – | –
CC1=C(O)C(=O)C=C2C1=CC=C1[C@@]2(C)CC[C@@]2(C)[C@@H]3C[C@](C)(C(=O)OCCCO[N+](=O)[O-])CC[C@]3(C)CC[C@]12C | 3.22 µM | 2.54 µM | 1.37 µM | 1.85 µM | Metabolite_Detected | – | – | – | – | –
CC1=C(O)C(=O)C=C2C1=CC=C1[C@@]2(C)CC[C@@]2(C)[C@@H]3C[C@](C)(C(=O)O)CC[C@]3(C)CC[C@]12C [CELASTROL] | 1.43 to 1.57 µM | 1.56 µM | 0.93 µM | 1.62 µM | – | 75.8% | 7.8% | 11.2% | 5.2% | Active
